# From ChEMBL document CHEMBL3525907, “Studies on the metabolism and biological activity of the epimers of sulindac” (Drug Metab Dispos, 2011)
# Calls of active or inactive are those of the source. The rule behind the calls is not given here.
# Assays:
# MRC5 = assay: Cytoprotective activity in TBHP-induced human MRC5 cells at 500 uM incubated for 48 hrs prior to TBHP-challenge measured after 2 hrs; type: functional, cell-based
# Method in brief: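 Normal lung cells preincubated 48 h with 500 μM (R)- or (S)-sulindac or no drug, then challenged with TBHP; viability expressed as percent of cells not exposed to TBHP; mean and S.E. of five repeats; p < 0.05 versus no-drug controls.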
# Cytochrome P450 1A2 [1] = target: Cytochrome P450 1A2 (Rattus norvegicus, UniProt P04799); assay: Drug metabolism assessed as rat recombinant CYP1A2-mediated sulindac sulfone formation measured per pmol of protein at 200 uM after 90 mins by HPLC analysis; type: ADME; details: recombinant enzyme, 1.5 h
# Method in brief: (§1)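 Recombinant rat or human P450 Supersomes (some with cytochrome b5, variable reductase) incubated with (R)-sulindac at 500 μM or (S)-sulindac at 200 μM plus NADPH-regenerating system in 100 mM potassium phosphate pH 7.4 at 37°C, linear up to 90 min; acetonitrile stop; sulfone by C18 HPLC at 330 nm; ≥3 runs; pmol/pmol enzyme/h, mean ± S.E.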
# Cytochrome P450 1B1 = Cytochrome P450 1B1 (Homo sapiens, UniProt Q16678); assay: Drug metabolism assessed as human recombinant CYP1B1-mediated sulindac sulfone formation measured per pmol of protein at 200 uM after 90 mins by HPLC analysis; type: ADME; details: recombinant enzyme, 1.5 h; method in brief: as §1
# Cytochrome P450 1B1, sequence (Q16678 whole entry): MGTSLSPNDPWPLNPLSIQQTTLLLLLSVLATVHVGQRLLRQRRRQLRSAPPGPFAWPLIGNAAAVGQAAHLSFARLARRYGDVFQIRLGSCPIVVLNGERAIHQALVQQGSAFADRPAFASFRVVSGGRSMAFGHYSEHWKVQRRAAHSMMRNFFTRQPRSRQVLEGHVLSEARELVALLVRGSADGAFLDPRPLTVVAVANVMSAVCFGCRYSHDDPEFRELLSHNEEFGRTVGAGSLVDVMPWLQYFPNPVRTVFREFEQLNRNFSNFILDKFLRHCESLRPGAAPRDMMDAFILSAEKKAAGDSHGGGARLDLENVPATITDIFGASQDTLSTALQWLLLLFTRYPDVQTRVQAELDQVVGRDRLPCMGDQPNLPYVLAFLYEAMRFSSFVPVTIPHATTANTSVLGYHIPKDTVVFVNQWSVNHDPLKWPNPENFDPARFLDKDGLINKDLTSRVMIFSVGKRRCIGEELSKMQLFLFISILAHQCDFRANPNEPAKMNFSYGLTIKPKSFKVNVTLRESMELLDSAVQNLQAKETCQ
# Cytochrome P450 2D6 = Cytochrome P450 2D6 (Homo sapiens, UniProt P10635); assay: Drug metabolism assessed as human recombinant CYP2D6-mediated sulindac sulfone formation measured per pmol of protein at 200 uM after 90 mins by HPLC analysis; type: ADME; details: recombinant enzyme, 1.5 h; method in brief: as §1
# Cytochrome P450 2D6, sequence (P10635 whole entry): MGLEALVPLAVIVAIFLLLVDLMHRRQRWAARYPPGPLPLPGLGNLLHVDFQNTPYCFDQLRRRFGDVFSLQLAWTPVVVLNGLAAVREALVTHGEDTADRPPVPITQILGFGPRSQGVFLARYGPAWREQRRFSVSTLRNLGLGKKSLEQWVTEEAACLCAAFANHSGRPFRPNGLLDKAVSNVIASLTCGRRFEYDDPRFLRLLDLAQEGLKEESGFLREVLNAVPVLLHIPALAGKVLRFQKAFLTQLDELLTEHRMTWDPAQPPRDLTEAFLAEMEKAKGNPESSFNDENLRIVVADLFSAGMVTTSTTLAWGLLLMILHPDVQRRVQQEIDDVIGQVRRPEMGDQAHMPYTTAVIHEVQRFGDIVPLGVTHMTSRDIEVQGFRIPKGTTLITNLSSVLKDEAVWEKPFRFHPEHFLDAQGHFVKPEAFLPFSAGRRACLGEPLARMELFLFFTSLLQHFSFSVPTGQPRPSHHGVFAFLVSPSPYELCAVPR
# Cytochrome P450 2C8 = Cytochrome P450 2C8 (Homo sapiens, UniProt P10632); assay: Drug metabolism assessed as human recombinant CYP2C8-mediated sulindac sulfone formation measured per pmol of protein at 200 uM after 90 mins by HPLC analysis; type: ADME; details: recombinant enzyme, 1.5 h; method in brief: as §1
# Cytochrome P450 1A1 = Cytochrome P450 1A1 (Rattus norvegicus, UniProt P00185); assay: Drug metabolism assessed as rat recombinant CYP1A1-mediated sulindac sulfone formation measured per pmol of protein at 200 uM after 90 mins by HPLC analysis; type: ADME; details: recombinant enzyme, 1.5 h; method in brief: as §1
# Cytochrome P450 1A1, sequence (P00185 whole entry): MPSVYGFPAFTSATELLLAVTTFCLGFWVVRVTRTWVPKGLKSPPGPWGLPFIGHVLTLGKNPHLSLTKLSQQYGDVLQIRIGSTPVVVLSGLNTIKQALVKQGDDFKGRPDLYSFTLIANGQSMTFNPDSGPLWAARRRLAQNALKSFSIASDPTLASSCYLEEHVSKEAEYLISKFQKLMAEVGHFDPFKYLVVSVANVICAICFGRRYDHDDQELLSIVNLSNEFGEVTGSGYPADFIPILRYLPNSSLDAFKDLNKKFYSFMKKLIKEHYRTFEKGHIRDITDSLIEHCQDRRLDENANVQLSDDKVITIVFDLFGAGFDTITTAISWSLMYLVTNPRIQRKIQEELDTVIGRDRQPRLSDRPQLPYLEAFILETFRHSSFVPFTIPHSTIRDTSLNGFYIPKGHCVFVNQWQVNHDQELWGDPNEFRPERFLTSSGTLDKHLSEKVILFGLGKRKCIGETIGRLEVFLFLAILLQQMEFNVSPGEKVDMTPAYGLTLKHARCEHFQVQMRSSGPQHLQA
# Cytochrome P450 2C9 = Cytochrome P450 2C9 (Homo sapiens, UniProt P11712); assay: Drug metabolism assessed as human recombinant CYP2C9-mediated sulindac sulfone formation measured per pmol of protein at 200 uM after 90 mins by HPLC analysis; type: ADME; details: recombinant enzyme, 1.5 h; method in brief: as §1
# Cytochrome P450 2C9, sequence (P11712 whole entry): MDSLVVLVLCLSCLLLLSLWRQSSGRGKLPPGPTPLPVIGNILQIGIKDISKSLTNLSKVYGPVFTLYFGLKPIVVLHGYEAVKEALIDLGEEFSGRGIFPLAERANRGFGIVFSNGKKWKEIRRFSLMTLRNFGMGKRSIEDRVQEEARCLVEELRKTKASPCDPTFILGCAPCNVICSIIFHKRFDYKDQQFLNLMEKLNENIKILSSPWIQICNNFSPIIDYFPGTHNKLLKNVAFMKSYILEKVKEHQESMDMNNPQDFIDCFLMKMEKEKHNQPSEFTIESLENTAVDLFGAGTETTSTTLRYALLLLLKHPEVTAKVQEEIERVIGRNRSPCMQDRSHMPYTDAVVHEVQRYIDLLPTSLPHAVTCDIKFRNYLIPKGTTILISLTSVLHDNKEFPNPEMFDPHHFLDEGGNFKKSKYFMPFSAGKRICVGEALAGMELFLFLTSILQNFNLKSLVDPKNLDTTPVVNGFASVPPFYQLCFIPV
# A549 = assay: Potentiation of TBHP-induced cytotoxicity in human A549 cells at 500 uM incubated for 48 hrs prior to TBHP-challenge measured after 2 hrs; type: functional, cell-based
# Cytochrome P450 1A2 [2] = target: Cytochrome P450 1A2 (Homo sapiens, UniProt P05177); assay: Drug metabolism assessed as human recombinant CYP1A2-mediated sulindac sulfone formation measured per pmol of protein at 200 uM after 90 mins by HPLC analysis; type: ADME; details: recombinant enzyme, 1.5 h; method in brief: as §1
# Cytochrome P450 1A2 (Homo sapiens, UniProt P05177), sequence (P05177 whole entry): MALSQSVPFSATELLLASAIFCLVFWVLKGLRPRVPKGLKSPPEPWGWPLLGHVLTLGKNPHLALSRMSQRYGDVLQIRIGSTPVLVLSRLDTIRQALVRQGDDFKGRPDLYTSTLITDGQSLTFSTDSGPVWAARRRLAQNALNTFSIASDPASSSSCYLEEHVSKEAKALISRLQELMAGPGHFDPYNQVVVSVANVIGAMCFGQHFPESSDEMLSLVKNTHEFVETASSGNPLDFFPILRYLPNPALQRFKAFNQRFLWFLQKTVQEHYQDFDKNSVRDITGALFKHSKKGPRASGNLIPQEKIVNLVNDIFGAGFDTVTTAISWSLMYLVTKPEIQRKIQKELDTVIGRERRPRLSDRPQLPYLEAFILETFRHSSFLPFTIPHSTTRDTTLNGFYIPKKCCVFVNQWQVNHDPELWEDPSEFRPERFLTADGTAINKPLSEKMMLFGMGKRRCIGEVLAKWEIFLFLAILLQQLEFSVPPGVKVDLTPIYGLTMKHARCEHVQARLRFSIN
# Cytochrome P450 3A2 = Cytochrome P450 3A2 (Rattus norvegicus, UniProt P05183); assay: Drug metabolism assessed as rat recombinant CYP3A2-mediated sulindac sulfone formation measured per pmol of protein at 200 uM after 90 mins by HPLC analysis; type: ADME; details: recombinant enzyme, 1.5 h; method in brief: as §1
# Cytochrome P450 3A2, sequence (P05183 whole entry): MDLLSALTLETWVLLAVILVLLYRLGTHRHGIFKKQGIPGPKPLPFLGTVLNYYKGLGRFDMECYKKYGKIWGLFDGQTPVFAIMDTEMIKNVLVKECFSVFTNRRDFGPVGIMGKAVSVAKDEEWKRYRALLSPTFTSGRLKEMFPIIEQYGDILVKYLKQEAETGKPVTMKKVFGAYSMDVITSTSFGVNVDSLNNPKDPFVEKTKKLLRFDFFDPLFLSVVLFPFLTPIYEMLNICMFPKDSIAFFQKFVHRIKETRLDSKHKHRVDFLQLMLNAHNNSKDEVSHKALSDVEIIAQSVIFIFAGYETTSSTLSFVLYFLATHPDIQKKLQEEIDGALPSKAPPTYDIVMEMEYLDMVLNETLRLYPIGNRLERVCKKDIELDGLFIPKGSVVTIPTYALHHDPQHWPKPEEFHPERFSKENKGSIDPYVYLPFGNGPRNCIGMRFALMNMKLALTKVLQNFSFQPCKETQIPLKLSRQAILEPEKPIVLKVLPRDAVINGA
# Cytochrome P450 2C19 = Cytochrome P450 2C19 (Homo sapiens, UniProt P33261); assay: Drug metabolism assessed as human recombinant CYP2C19-mediated sulindac sulfone formation measured per pmol of protein at 200 uM after 90 mins by HPLC analysis; type: ADME; details: recombinant enzyme, 1.5 h; method in brief: as §1
# Cytochrome P450 2C19, sequence (P33261 whole entry): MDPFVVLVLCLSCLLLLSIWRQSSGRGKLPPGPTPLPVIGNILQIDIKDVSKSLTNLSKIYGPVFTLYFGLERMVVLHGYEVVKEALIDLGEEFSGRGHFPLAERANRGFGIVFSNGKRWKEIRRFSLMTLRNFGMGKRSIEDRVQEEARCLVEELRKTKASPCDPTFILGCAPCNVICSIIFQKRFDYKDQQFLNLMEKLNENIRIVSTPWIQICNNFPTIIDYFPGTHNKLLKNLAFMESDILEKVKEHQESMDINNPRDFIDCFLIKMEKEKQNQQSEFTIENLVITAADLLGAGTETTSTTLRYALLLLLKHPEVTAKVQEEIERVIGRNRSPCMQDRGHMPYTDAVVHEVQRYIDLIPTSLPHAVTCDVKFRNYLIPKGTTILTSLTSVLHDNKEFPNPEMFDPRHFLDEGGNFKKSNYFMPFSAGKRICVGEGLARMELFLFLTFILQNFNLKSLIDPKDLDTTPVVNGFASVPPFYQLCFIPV
# Cytochrome P450 3A4 = Cytochrome P450 3A4 (Homo sapiens, UniProt P08684); assay: Drug metabolism assessed as human recombinant CYP3A4-mediated sulindac sulfone formation measured per pmol of protein at 200 uM after 90 mins by HPLC analysis; type: ADME; details: recombinant enzyme, 1.5 h; method in brief: as §1
# Cytochrome P450 3A4, sequence (P08684 whole entry): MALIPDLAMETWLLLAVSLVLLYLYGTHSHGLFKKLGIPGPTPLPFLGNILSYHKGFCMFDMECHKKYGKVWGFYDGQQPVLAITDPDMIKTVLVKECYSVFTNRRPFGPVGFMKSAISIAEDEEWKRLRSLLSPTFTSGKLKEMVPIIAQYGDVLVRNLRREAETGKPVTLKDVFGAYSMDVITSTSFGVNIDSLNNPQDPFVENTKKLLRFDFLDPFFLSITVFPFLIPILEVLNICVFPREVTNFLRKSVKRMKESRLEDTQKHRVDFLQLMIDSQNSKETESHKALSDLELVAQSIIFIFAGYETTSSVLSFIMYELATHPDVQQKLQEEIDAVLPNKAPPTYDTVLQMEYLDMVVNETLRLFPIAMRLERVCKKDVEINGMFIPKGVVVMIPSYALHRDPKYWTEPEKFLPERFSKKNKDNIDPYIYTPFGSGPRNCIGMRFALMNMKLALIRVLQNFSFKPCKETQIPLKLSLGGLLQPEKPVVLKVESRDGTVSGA
# [3] = target: Mitochondrial peptide methionine sulfoxide reductase (Rattus norvegicus, UniProt Q923M1); assay: Drug metabolism in rat liver S100 fraction assessed as MSRA-mediated reduced product formation measured per mg of protein at 200 uM by HPLC analysis; type: ADME, tissue-based
# Mitochondrial peptide methionine sulfoxide reductase, sequence (Q923M1 whole entry): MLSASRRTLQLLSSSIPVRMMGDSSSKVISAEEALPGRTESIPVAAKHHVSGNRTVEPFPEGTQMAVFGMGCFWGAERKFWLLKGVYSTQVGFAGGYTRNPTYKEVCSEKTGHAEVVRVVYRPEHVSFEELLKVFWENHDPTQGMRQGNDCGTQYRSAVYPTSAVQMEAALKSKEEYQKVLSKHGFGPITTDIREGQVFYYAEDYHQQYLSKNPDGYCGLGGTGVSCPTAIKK
# Cytochrome P450 2B1 = Cytochrome P450 2B1 (Rattus norvegicus, UniProt P00176); assay: Drug metabolism assessed as rat recombinant CYP2B1-mediated sulindac sulfone formation measured per pmol of protein at 200 uM after 90 mins by HPLC analysis; type: ADME; details: recombinant enzyme, 1.5 h; method in brief: as §1
# Cytochrome P450 2B1, sequence (P00176 whole entry): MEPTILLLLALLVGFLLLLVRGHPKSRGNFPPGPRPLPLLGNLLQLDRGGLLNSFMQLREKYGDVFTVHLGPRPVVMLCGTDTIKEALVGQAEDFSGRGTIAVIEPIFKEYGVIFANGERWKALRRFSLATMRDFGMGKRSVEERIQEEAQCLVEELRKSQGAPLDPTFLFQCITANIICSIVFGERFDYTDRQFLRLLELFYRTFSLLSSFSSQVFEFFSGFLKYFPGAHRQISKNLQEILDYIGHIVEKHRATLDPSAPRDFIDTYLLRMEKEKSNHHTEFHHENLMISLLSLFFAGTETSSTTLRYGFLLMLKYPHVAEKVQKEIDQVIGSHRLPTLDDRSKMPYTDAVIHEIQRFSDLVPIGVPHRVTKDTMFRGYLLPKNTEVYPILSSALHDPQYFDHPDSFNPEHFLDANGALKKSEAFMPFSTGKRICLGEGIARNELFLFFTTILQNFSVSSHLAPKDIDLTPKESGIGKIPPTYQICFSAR
# Plasma [4] = assay: Drug metabolism in Sprague-Dawley rat plasma treated with (S)-Sulindac at 2 mg, ip after 0.5 to 4 hrs by HPLC analysis; details: in vivo
# Plasma [5] = assay: Drug metabolism in Sprague-Dawley rat plasma treated with (R)-Sulindac at 2 mg, ip after 0.5 to 4 hrs by HPLC analysis; details: in vivo
# Brain [6] = assay: Drug metabolism in Sprague-Dawley rat brain treated with (R)-Sulindac at 2 mg, ip after 0.5 to 4 hrs by HPLC analysis; details: in vivo
# Zone of skin [7] = assay: Drug metabolism in Sprague-Dawley rat skin treated with (R)-Sulindac at 2 mg, ip after 0.5 to 4 hrs by HPLC analysis; details: in vivo
# [8] = Retention time in rat plasma measured after 4 hrs ip injection of sulindac; type: physicochemical, organism-based; details: in vivo
# Liver [9] = assay: Drug metabolism in Sprague-Dawley rat liver treated with (S)-Sulindac at 2 mg, ip after 0.5 to 4 hrs by HPLC analysis; details: in vivo
# Liver microsome = assay: Drug metabolism in rat liver microsomes at 200 µM after 60 mins by HPLC analysis in presence of NADPH; details: 1 h
# Brain [10] = assay: Drug metabolism in Sprague-Dawley rat brain treated with (S)-Sulindac at 2 mg, ip after 0.5 to 4 hrs by HPLC analysis; details: in vivo
# Liver [11] = assay: Drug metabolism in Sprague-Dawley rat liver treated with (R)-Sulindac at 2 mg, ip after 0.5 to 4 hrs by HPLC analysis; details: in vivo
# Zone of skin [12] = assay: Drug metabolism in Sprague-Dawley rat skin treated with (S)-Sulindac at 2 mg, ip after 0.5 to 4 hrs by HPLC analysis; details: in vivo
Compound,Drug metabolism (Plasma [4]),Drug metabolism (Plasma [5]),Drug metabolism (Brain [6]),Drug metabolism (Zone of skin [7]),Retention_time [8] [min],Drug metabolism (Liver [9]),Drug metabolism (Brain [10]),Drug metabolism (Liver [11]),Drug metabolism (Zone of skin [12]),other results
CC1=C(CC(=O)O)c2cc(F)ccc2/C1=C\c1ccc([S@+](C)[O-])cc1,–,–,–,–,–,–,–,–,–,Activity (MRC5): Active; Drug metabolism (Cytochrome P450 1A2 [1]): 24 pmol/h; Drug metabolism (Cytochrome P450 1B1): 0 pmol/h; Drug metabolism (Cytochrome P450 2D6): metabolite_not_detected; Drug metabolism (Cytochrome P450 2C8): metabolite_not_detected; Drug metabolism (Cytochrome P450 1A1): 22 pmol/h; Drug metabolism (Cytochrome P450 2C9): metabolite_not_detected; Activity (A549): Active; Drug metabolism (Cytochrome P450 1A2 [2]): 34 pmol/h; Drug metabolism (Cytochrome P450 3A2): metabolite_not_detected; Drug metabolism (Cytochrome P450 2C19): metabolite_not_detected; Drug metabolism (Cytochrome P450 3A4): 29 pmol/h; Drug metabolism [3]: metabolite_detected; Drug metabolism (Cytochrome P450 2B1): metabolite_not_detected
CC1=C(CC(=O)O)c2cc(F)ccc2/C1=C\c1ccc(S(C)(=O)=O)cc1 [EXISULIND],metabolite_detected,metabolite_detected,metabolite_detected,metabolite_detected,1.5,metabolite_detected,metabolite_detected,metabolite_detected,metabolite_detected,Drug metabolism (Liver microsome): metabolite_detected
CSc1ccc(/C=C2/C(C)=C(CC(=O)O)c3cc(F)ccc32)cc1 [SULINDAC SULFIDE],metabolite_detected,metabolite_detected,metabolite_detected,metabolite_detected,7.1,metabolite_detected,metabolite_detected,metabolite_detected,metabolite_detected,–
